Screens: PubChem BioAssay, several laboratories
Most compounds without a hit are left out; they make up all but 2.4% or so of the library.
HTRA1 inhibitor: blocks human HTRA1 serine peptidase; Q92743; recombinant HTRA1, FP-rhodamine activity-based probe, fluorescence polarization; inhibition, % at 5.96 µM; 340,000 tested, 0.5% active; AID 504803; in the data active means inhibition above about 36%;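 further: 0% = enzyme with DMSO and 100% = wells lacking enzyme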
SIAE inh: human SIAE inhibition, primary screen | 370,000 tested, 0.69% active | SIAE FP-Rh probe binding, fluorescence polarization | inhibition, % at 9.66 µM | Q9HAT2;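 active means inhibition above a cutoff: mean of compounds within the control limits plus 3 SD of those, cut at about 17% in these data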;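 further: 0% = plate median of compound wells and 100% = probe without SIAE protein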
Target sequence (Q9HAT2 whole entry, looked up): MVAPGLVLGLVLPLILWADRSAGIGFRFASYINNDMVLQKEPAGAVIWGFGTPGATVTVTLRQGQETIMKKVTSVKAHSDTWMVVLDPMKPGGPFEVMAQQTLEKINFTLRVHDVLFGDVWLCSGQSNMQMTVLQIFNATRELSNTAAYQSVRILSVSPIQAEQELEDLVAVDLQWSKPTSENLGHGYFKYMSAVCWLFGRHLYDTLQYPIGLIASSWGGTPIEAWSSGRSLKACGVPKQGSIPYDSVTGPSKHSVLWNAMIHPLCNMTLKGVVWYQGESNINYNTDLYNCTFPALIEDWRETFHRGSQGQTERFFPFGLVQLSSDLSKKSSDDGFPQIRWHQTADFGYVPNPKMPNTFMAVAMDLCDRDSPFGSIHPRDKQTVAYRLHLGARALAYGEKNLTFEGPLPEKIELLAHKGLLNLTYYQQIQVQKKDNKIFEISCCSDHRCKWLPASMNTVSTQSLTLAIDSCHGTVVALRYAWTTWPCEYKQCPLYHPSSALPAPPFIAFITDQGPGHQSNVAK
mABHD4 FP: inhibitors of mouse ABHD4. Q8VD66. 370,000 tested, 0.54% active. inhibition, % at 8.92 µM. purified mABHD4, FP-Rh probe fluorescence polarization. AID 720543;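 active means inhibition exceeding the mean over every tested compound plus 3 SD, cut at about 30% in these data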;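 further: 0% = plate median of compound wells and 100% = S159A mutant with DMSO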
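Test system: mABHD4 protein | Buffer or medium: HEPES pH 7.0 buffer, 150 mM NaCl, 0.01% Pluronic F-127 | Probe or stimulus: FP-Rh fluorescent activity-based probe, added after compound pre-incubation | Timing: Pre-incubation 45 min, probe exposure 60 min, at 25 °C | Technique: Fluorescence polarization, excitation 525 nm, emission 598 nm, BODIPY TMR filters | Repeats: Single well per compound (singlicate)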
PRMT1 inh: PRMT1 (human) inhibition, primary screen | Q99873 | recombinant PRMT1, activity-based probe fluorescence polarization | inhibition, % at 2.79 µM | 370,000 tested, 1.3% active;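 active means inhibition above about 21% made by adding two undisclosed values, limit read from the data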
GASC-1 inh: human JMJD2C demethylase inhibition. GST-JMJD2C(1-420) H3K9me3 demethylation, DELFIA europium. inhibition, % at 2.35 µM. 330,000 tested, 0.069% active;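 active means more than half of a compound's replicate wells show inhibition beyond 50%, single wells judged on their own value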;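 further: signal counts dimethyl H3K9 product captured on neutravidin plate; 0% = median of DMSO wells and 100% = 0.3 times that DMSO median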
mABHD4 conf: ABHD4 (mouse) inhibition, FP confirmation; shares compounds with mABHD4 FP; purified mABHD4, FP-Rh probe fluorescence polarization; inhibition, % at 8.92 µM; 1,800 tested, 55% active; AID 720658;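 active means mean inhibition across replicates above the hit cutoff set in the primary screen, cut at about 30% in these data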;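 further: 0% = wild-type ABHD4 with DMSO and 100% = catalytically dead S159A mutant with DMSO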
* hit, by the source's call; · = no result given.

SMILES	HTRA1 inhibitor	SIAE inh	mABHD4 FP	PRMT1 inh	GASC-1 inh	mABHD4 conf
COC(=O)C1=C(C)N(Cc2cccc(C(F)(F)F)c2)C(=NCc2ccc3c(c2)OCO3)NC1c1ccc(F)cc1 (stereo unspecified)	·	3	44*	0	·	30*
O=C(COc1ccccc1)N=C1SC2CS(=O)(=O)CC2N1c1ccc(F)cc1 (stereo unspecified)	4	4	34*	1	19	0
COC(=O)C1=C(C)N(Cc2cccc(C(F)(F)F)c2)C(=NCc2ccc(C(F)(F)F)cc2)NC1c1ccc(F)cc1 (stereo unspecified)	·	-9	35*	3	·	44*
COc1ccc(CNCC#Cc2cccnc2)c(OC)c1	·	6	4	1	·	·
COc1ccc(C2CC(=O)Oc3cc(O)ccc32)cc1 (stereo unspecified)	5	2	-4	1	·	·
Nc1ccc2c(c1)-c1ccccc1S(=O)(=O)N2	30	14	50*	22*	5	31*
Cc1csc(N/N=C/c2ccccc2F)n1	4	1	15	20	-2	·
Cc1ccc(O)c(CNc2cccc3cccnc23)c1	22	4	7	-1	23	·
O=C1CS/C(=C\[N+](=O)[O-])N1c1ccccc1	6	4	31*	5	6	-1
c1ccc2sc(NN=C3CCCCCC3)nc2c1	12	2	36*	3	15	30*
COC(=O)c1ccc(C2N=C(c3cccs3)CC(c3ccccc3O)N2)cc1 (stereo unspecified)	-15	3	36*	7	-15	-9
COCCNC(=O)C1Nc2ccc(C(F)(F)F)cc2C2C=CCC12 (stereo unspecified)	30	8	33*	9	3	0
CN(C)c1ccc(C(CNC(=O)c2ccccc2F)c2c[nH]c3ccccc23)cc1 (stereo unspecified)	-5	0	2	-3	3	·
COC(=O)[C@@]12CCCCC=C1N(CCc1ccc(Cl)cc1)C(=O)[C@H]2CC(=O)NCc1cccc(C(F)(F)F)c1	·	2	-14	-2	·	·
CCC(C)(C)n1nnnc1CN(Cc1ccco1)Cc1cc2cc3c(cc2[nH]c1=O)OCO3	-1	·	·	·	-5	·
CCCCCCCCCCOC(=O)Cn1c(COc2ccccc2)[n+](C)c2ccccc21	20	0	30*	-1	-3	33*
CC(C)(C)c1ccc(/C=N/Nc2ccc(C(=O)O)cc2)cc1	-9	3	3	6	0	·
CCOC(=O)C1CCN(c2nc(C)cc(C)c2C#N)CC1	0	-2	0	0	3	·
O=C(Nc1cccc(S(=O)(=O)N2CCCCC2)c1)c1ccco1	3	-2	-2	-1	0	·
CC1(c2nnnn2-c2ccc3c(c2)OCCO3)CCC(=O)N1CCOc1ccccc1 (stereo unspecified)	·	1	8	7	·	·
O=C(O)c1cccc(NC2=C(N3CCOCC3)C(=O)c3ccccc3C2=O)c1	2	-3	5	-1	13	·
Oc1ccc(NC(=S)Nc2ccc(O)cc2)cc1	21	14	49*	4	-5	-7
O=C1OC(c2ccccc2)(c2cc(Br)c(O)c(Br)c2)c2ccccc21 (stereo unspecified)	-7	-1	35*	0	·	32*
CC(=O)N1c2ccccc2Oc2cc3ccccc3cc21	-20	3	2	-1	2	·
Nc1c(C(=O)NCCc2ccccc2)sc2nc(N3CCOCC3)c3c(c12)CCCC3	-43	13	13	13	-3	·
SMILES	HTRA1 inhibitor	SIAE inh	mABHD4 FP	PRMT1 inh	GASC-1 inh	mABHD4 conf
CN(C(=O)Cn1cnc2ccccc2c1=O)C1CCS(=O)(=O)C1 (stereo unspecified)	-2	7	50*	2	6	-9
CC(=O)Nc1ccc(S(=O)(=O)Nc2nc3ccccc3nc2Nc2ccc(C(=O)O)c(O)c2)cc1	34	-24	43*	16	-2	43*
CC(C)c1ccc2c(c1)C(N1CCNCC1)Cc1ccc(F)cc1S2 (stereo unspecified)	·	-11	32*	6	-15	47*
Cc1ccc(Cn2cc(CN3[C@@H](CC(C)C)COc4cccc(F)c4S3(=O)=O)nn2)cc1	·	-3	-4	4	·	·
COc1cccc(CNS(=O)(=O)c2c(C)nc3sccn3c2=O)c1	4	0	65*	4	8	-3
COC(=O)[C@H](Cc1c[nH]c2ccccc12)NCc1cccc(B(O)O)c1	2	4	77*	-1	·	62*
C=CCS/C(N)=N\N=C\c1cc(Br)cc([N+](=O)[O-])c1O	22	2	31*	6	14	6
NC(=S)NN=Cc1cc(-c2cccc(N)c2)ccn1	26	0	44*	6	·	58*
NC(=Nc1ccc(N)cc1)C(N)=Nc1ccc(N)cc1	13	9	31*	6	-5	-3
C[C@@H]1CN([C@H](C)CO)S(=O)(=O)c2ccc(Br)cc2O[C@H]1CN(C)C(=O)C1CC1	0	-1	2	0	·	·
Nc1cc2[nH]c(=O)c3ccccc3c2cc1Br	0	5	-4	2	·	·
O=C(Oc1cccc2cccnc12)c1cccc([N+](=O)[O-])c1	15	6	1	-2	-14	·
CC(C)N(CCn1c(SCC(=O)N2CC(=O)Nc3ccccc32)nc2ccccc2c1=O)C(C)C	-12	-7	6	0	6	·
CCCCOc1cc(NCc2ccccc2)c2ncn(C(C)C)c2c1	17	11	37*	0	·	91*
O=C(O)c1[nH]c2ccccc2c1C(c1ccccc1)c1c(C(=O)O)[nH]c2ccccc12	10	7	32*	1	3	38*
CCOc1ccccc1NC(=O)CN1CCc2ccccc2C1	-14	1	3	1	-5	·
C=CCOc1ccc(C(c2c(C(=O)O)[nH]c3ccccc23)c2c(C(=O)O)[nH]c3ccccc23)cc1	10	2	55*	3	-6	53*
CCc1ccc(NC(=O)c2cc(S(=O)(=O)N3CCCC3)ccc2F)cc1	-13	-5	-4	-1	·	·
CC(=O)Nc1ccc(S(=O)(=O)Nc2nc3ccccc3nc2Nc2ccc(N)cc2)cc1	15	1	40*	23*	15	23
O=C(O)c1cccc2c1-c1ccccc1/C2=N\Nc1ccccc1	1	2	38*	6	9	23
O=C(CNc1ccc2ccccc2c1)N/N=C/c1ccc(C(=O)O)cc1	3	0	17	18	-16	·
O=C1C(=NO)CC(c2ccccc2)N1c1ccccc1 (stereo unspecified)	16	-2	1	-1	·	·
COC(=O)[C@]12C[C@H](CC(=O)N3CCN(C(=O)C4CC4)CC3)C(=O)N(Cc3ccco3)C1=C[C@H](C(C)C)O[C@@H]2C1CC1	·	1	2	3	·	·
COc1cccc(CNC(=O)CCCN2C(=O)COc3ccc(C)cc32)c1OC	·	-5	1	0	·	·
CN(Cc1ccccc1)C(=O)c1ccc2nc([C@@H]3O[C@H](CO)[C@H](O)[C@H](O)[C@H]3O)[nH]c2c1	·	-11	0	-3	·	·
